# The full list was thinned out, with hits kept by preference.
# 697 NFkB inh: lowers PMA/ionomycin-induced NF-kB signal in 697 B cells; actives 0.33% (n = 330,000); 697 B-cell NF-kB luciferase reporter, 16 h; inhibition, % at 4 µM; in the data active = inhibition above about 35%
# CHOP inh: CHOP inhibition in unfolded protein response. CHO-K1 CHOP-promoter luciferase, tunicamycin-induced, 15-18 h. inhibition, % at 10 µM. actives 3.8% (n = 220,000);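 active = compounds that reduced the stress-induced luciferase reporter signal by more than about 70% of percent inhibition, limit read from the data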;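 also: 0% = tunicamycin plus vehicle and 100% = wells without tunicamycin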
# Jurkat NFkB inh: inhibitors of the PMA/ionomycin-induced NF-kB reporter in Jurkat cells; PMA/ionomycin-induced NF-kB luciferase reporter, luminescence; inhibition, % at 4 µM; actives 0.53% (n = 330,000); AID 435003; in the data active = inhibition above about 50%
# UPR CHOP act: apoptotic UPR (CHOP) activation; CHO-CHOP luciferase reporter, luminescence; percent of tunicamycin response over DMSO baseline; activation, % at 10 µM; actives 0.34% (n = 330,000);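 active = at 10 µM dose, activation of 40% or more, normalized to positive control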;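 also: 100% = tunicamycin at 10 µg/mL and 0% = DMSO alone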
#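 Assay system: CHO-CHOP cells, stable luciferase reporter of PERK-eIF2a-CHOP signalling / Buffer or medium: F12 plus 10% serum / Compound dosing: one dose, 10 µM in 0.5% DMSO / Times: 6 h compound treatment, 37 °C / Technique: luciferase luminescence / Read-out: % reporter activation, DMSO baseline versus tunicamycin full activation / Benchmarks: tunicamycin and DMSO controls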
# XBP1 UPR activ: adaptive UPR (XBP1) activation; CHO-XBP1 luciferase reporter, IRE1-XBP1 UPR activation, luminescence; percent of tunicamycin response, DMSO as zero; activation, % at 20 µM; actives 0.33% (n = 330,000);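 active = versus positive control, 20 µM dose yields 30% or more activation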;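 also: 100% = tunicamycin at 10 µg/mL and 0% = DMSO only wells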
#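 Assay system: CHO-XBP1 luciferase reporter cells; Schedule: 6 h treatment, 37 °C; Detection: glow luminescence from Steady-Glo reagent; Benchmarks: high control tunicamycin 10 µg/mL final, low control DMSO vehicle only.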
# * marks the source's active call; other numbers are inactive results; / = no result shown.
SMILES,697 NFkB inh,CHOP inh,Jurkat NFkB inh,UPR CHOP act,XBP1 UPR activ
CCc1ccccc1N1CCN(S(=O)(=O)c2ccc(F)c(C)c2)CC1,-41,74*,-5,-2,-1
C/C(=N\NC(=O)Cn1cc([N+](=O)[O-])cn1)c1ccco1,-2,12,-16,-1,1
O=C(N/N=C/c1sc(N2CCOCC2)nc1-c1ccccc1)c1ccc(O)cc1,31,-67,2,1,1
CCC(=O)N1CCN(c2ccc(Cl)cc2NC(=O)Cc2ccc(Cl)cc2)CC1,29,80*,11,-2,-1
C(=N\Nc1nc(-c2ccccc2)cs1)/c1cccnc1,-56,42,-87,4,-1
COc1cc(Cl)c(C)cc1NC(=O)CSc1nnc(CCC(=O)O)c(=O)[nH]1,-2,-5,-17,-1,-2
CC1CCc2nc(N)c(C#N)c(-c3cccn3C)c2C1 (stereo not given),-13,71*,-15,3,2
O=C1COc2ccc(N3C(=O)C=CC3=O)cc2N1,-1,95*,-4,-1,-5
CC(CCc1ccccc1)NC(=O)CCCCCNc1nc(=S)[nH]c2ccccc12 (stereo not given),16,32,3,0,-2
Cc1cc(NC(=O)Nc2ccc(Cl)c(Cl)c2)no1,-6,/,-6,3,-1
Cc1ccc(N(CC(O)Cn2c3ccccc3c3ccccc32)S(C)(=O)=O)cc1 (stereo not given),-27,83*,-1,1,-3
COc1cccc(C2NC(=O)N(CCCC(=O)O)C(C)=C2C(=O)OCc2ccccc2)c1 (stereo not given),-5,/,-3,3,0
CCCCN1C=CC(=C2C(=O)c3ccccc3C2=O)C=C1,-33,94*,-4,-10,-6
O=C(Nc1cc(-c2ccccc2)[nH]n1)c1ccc(Cl)cc1,-70,0,-88,9,4
O=[N+]([O-])c1ccc(-c2ccc(/C=N/c3c(-c4ccco4)nc4ccccn34)o2)c(Cl)c1,/,79*,/,/,/
COc1ccc(-c2cc(C(F)(F)F)c3c(N)c(C(=O)NCCSC)sc3n2)cc1,0,/,-5,1,55*
N/C(=N\NC(=O)c1cccs1)c1cc2cc(Cl)ccc2oc1=O,17,5,-4,0,0
Cc1cc(=O)[nH]c(N/N=C/c2ccc(OC(=O)c3ccco3)cc2)n1,-3,-11,-15,-2,4
CCNC(=S)N/N=C/c1ccc(OCCOc2ccccc2C)cc1,33,85*,3,-2,3
O=C(Nc1nnc(-c2cccs2)o1)c1cccc(Oc2ccccc2)c1,16,84*,1,4,1
Cc1ccc(-c2ccccc2)n1-c1ccc(C(=O)O)cc1,1,17,-15,2,-1
CC(=O)N1c2ccccc2C2(O)N=C(C)SC12 (stereo not given),-12,105*,-6,-1,0
O=C(CCCN1C(=O)C(c2ccccc2)Oc2cccnc21)NCCc1ccc(Cl)cc1 (stereo not given),-42,/,13,0,-6
Cc1cc(C(=O)NCc2cc(F)cc3c2OCOC3)nn1C,6,-2,8,0,-4
Cc1ccc(-c2cc(-c3ccccc3[N+](=O)[O-])[nH]n2)c(O)c1,-68,94*,-106,4,5
SMILES,697 NFkB inh,CHOP inh,Jurkat NFkB inh,UPR CHOP act,XBP1 UPR activ
O=C(O)c1cc(NC(=O)c2ccccc2[N+](=O)[O-])ccc1O,17,3,11,-1,-5
O=C(NC1=C(NC2CCS(=O)(=O)C2)C(=O)c2ccccc2C1=O)c1ccccc1 (stereo not given),5,102*,49,3,12
O=C(CCCN1C(=O)/C(=C/c2ccccc2)SC1=S)Nc1ccccc1O,-12,82*,-13,-2,0
COc1cc(C(CC(=O)O)n2cnnn2)ccc1OC(C)C (stereo not given),10,-1,4,-1,0
O=c1c[n+]([O-])c2ccccc2n1OCc1c(F)cccc1F,12,88*,-7,1,-3
CC(=O)C1=C(C)N2CCN=C2S1,-5,-5,-15,-2,0
CCCCC(NC(=O)c1ccc(C#N)cc1)C(=O)NCCC (stereo not given),-2,/,-5,0,-1
Clc1nssc1=Nc1nncs1,-2,/,5,3,0
COc1cc2c(cc1OC)CN(c1nc(CN3CCCC3)nc3sc(C)c(C)c13)CC2,-4,78*,4,-3,2
Brc1ccc2[nH]c3c(N4CCc5ccccc5C4)ncnc3c2c1,-35,64,-6,7,2
CC(C)c1ccc(Nc2nc(Cl)nc(NCc3ccco3)n2)cc1,-12,79*,4,1,3
Cc1ccc(Nc2nc(-c3ccc(S(=O)(=O)N4CCOCC4)cc3)cs2)cc1Cl,-96,88*,14,13,10
COc1ccc(N=Nc2[nH]c3ccc(C)cc3c2O)cc1,-5,91*,-28,2,1
Cc1cc(C)c(C)c(S(=O)(=O)NC(C(=O)NCCc2ccco2)C(C)C)c1C (stereo not given),-16,/,7,-2,-2
CC1=NN(c2ccccc2)C(=O)/C1=C\C=C\c1ccccc1,-57,-19,1,3,-1
CC(/C=C/c1ccccc1)=N\Nc1nc2c(c(=O)[nH]c(=O)n2C)n1CCO,14,-5,-5,-1,0
CC1CCC(C(C)C)C(OC(=O)COC(=O)c2cccn2C)C1 (stereo not given),1,5,0,-1,-3
CCn1c2c(c3cc(Cl)ccc31)CCCC2=O,11,76*,1,-2,3
COc1ccc(S(=O)(=O)n2ccc(-c3cnc(-c4ccccc4)s3)n2)cc1,-23,-4,-56,2,-1
O=C1C(Cl)=C(Nc2ccc3cn[nH]c3c2)C(=O)c2ccccc21,/,107*,/,/,/
Clc1ccc(OCc2nc(-c3ccncc3)no2)c(Cl)c1,-196,83*,-132,2,4
CC1CC(C)CN(CC(C)(C)NS(=O)(=O)c2ccc(Cl)cc2)C1 (stereo not given),1,94*,1,2,0
COC(=O)c1ccccc1NS(=O)(=O)c1cn(C)c(=O)n(C)c1=O,5,-22,1,-1,-3
CCCCNC(=O)C(=O)N/N=C/c1ccc(OCC(=O)Nc2cccc(OC)c2)c(OC)c1,17,99*,-10,2,-1
COc1ccc(-c2nc(SC)n(C(=O)c3ccco3)n2)cc1,-17,72*,-17,5,-1
CC(=O)c1ccc(NC(=O)CS(=O)(=O)c2cn(CC(=O)N3CCOCC3)c3ccccc23)cc1,2,/,8,-1,-1
O=c1[nH]c2ccc(Br)cc2c(-c2ccccc2)c1N1CCOCC1,9,77*,15,2,-1
